Converted amounts (≈) assume the structure as drawn. The source made the active and inactive calls. No cut-off for these calls is given here.
Legend:
[1] = tested on: Escherichia coli; experiment: Antibacterial activity against Escherichia coli ATCC 11230 after 24 hrs by agar disk diffusion assay; assay type: functional
In short: (§1)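 Disk diffusion with sterile 6 mm discs loaded with DMSO solutions of the test agents and placed on inoculated agar. Bacteria were pre-grown in Nutrient Broth at 30 °C for 24 h, and plates were incubated at 35 °C for 24 h. Each plate carried a reference antibiotic disc matched to the organism, and a DMSO-only solvent control was run.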

[2] = tested on: Debaryomyces hansenii; experiment: Antifungal activity against Debaryomyces hansenii DSM 70238 after 72 hrs by agar disk diffusion assay; assay type: functional
In short: (§2)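 Sterile 6 mm paper discs were loaded with ligand solution freshly prepared in DMSO and placed on inoculated agar. The inoculum came from broth cultures: bacteria in Nutrient Broth at 30 °C for 24 h, yeasts in Malt Extract Broth for 48 h. Plates were incubated at 35 °C for 24 h (bacteria) or 25 °C for 72 h (yeasts). A DMSO solvent control and a reference antibiotic disc were included on each plate.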

[3] = tested on: Pseudomonas aeruginosa; experiment: Antibacterial activity against Pseudomonas aeruginosa ATCC 27853 after 24 hrs by agar disk diffusion assay; assay type: functional; in short: as §1
[4] = tested on: Proteus vulgaris; experiment: Antibacterial activity against Proteus vulgaris ATCC 8427 after 24 hrs by agar disk diffusion assay; assay type: functional; in short: as §1
[5] = tested on: Calf thymus DNA; experiment: Binding affinity to calf thymus DNA assessed as change in electromagnetic spectrum at 500 uM by UV-vis spectroscopy; assay type: nucleic-acid assay; details: Bos taurus
In short: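 CT-DNA was prepared in ddH₂O and judged protein-free by an A260/A280 ratio of 1.8:1. UV–visible absorption spectra of the DNA solution were recorded without ligand and with increasing ligand amounts.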

[6] = Cytotoxicity against human 23132/87 cells assessed as cell viability at 1 uM after 48 hrs by MTT assay; assay type: functional; details: 23132-87, 48 h, read-out: Activity
In short: (§3)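 Cells were seeded at 3.10³–5.10³ per well in RPMI 1640 with 10% FBS, 4 mM L-glutamine and penicillin/streptomycin, then held 24 h at 37 °C under 5% CO₂. Ligands (DMSO, final 0.5% v/v) were added at 0.1–100 for 24 or 48 h. MTT was added for 4 h and dissolved in 50% DMF/5% SDS. A570 was read, and cytotoxicity was calculated as 100×(OD treated/OD untreated).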

[7] = tested on: Proteus vulgaris; experiment: Antibacterial activity against Proteus vulgaris ATCC 8427 after 24 hrs by broth micro dilution method; assay type: functional; details: ATCC 8427, 24 h
[8] = tested on: 23132-87; experiment: Induction of apoptosis in human 23132/87 cells assessed as DNA fragmentation at 100 uM after 24 hrs by DNA fragmentation assay; assay type: functional, cell-based
In short: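 10 × 10⁴ cells were seeded in 6-well plates and treated with ligand for 24 h. Cells were then collected and washed in PBS, and DNA was extracted with a kit. Extracts were run on 1.5% agarose alongside a 100 bp marker, an untreated control and DMSO-treated controls, and ladders were visualized under UV.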

[9] = tested on: Bacillus cereus; experiment: Antibacterial activity against Bacillus cereus ATCC 7064 after 24 hrs by broth micro dilution method; assay type: functional; details: ATCC 7064, 24 h
[10] = Cytotoxicity against human 23132/87 cells assessed as cell viability at 10 uM after 48 hrs by MTT assay; assay type: functional; details: 23132-87, 48 h, read-out: Activity; in short: as §3
[11] = tested on: Staphylococcus aureus; experiment: Antibacterial activity against Staphylococcus aureus ATCC 6538 after 24 hrs by broth micro dilution method; assay type: functional; details: ATCC 6538, 24 h
[12] = tested on: Listeria monocytogenes; experiment: Antibacterial activity against Listeria monocytogenes ATCC 15313 after 24 hrs by agar disk diffusion assay; assay type: functional; in short: as §1
[13] = tested on: A549; experiment: Cytotoxicity against human A549 cells assessed as cell viability at 10 uM after 48 hrs by MTT assay; assay type: functional; details: A549, 48 h, read-out: Activity; in short: as §3
[14] = Cytotoxicity against human 23132/87 cells assessed as cell viability at 100 uM after 48 hrs by MTT assay; assay type: functional; details: 23132-87, 48 h, read-out: Activity; in short: as §3
[15] = tested on: Candida albicans; experiment: Antifungal activity against Candida albicans ATCC 10231 after 24 hrs by broth micro dilution method; assay type: functional; details: ATCC 10231, 24 h
In short: (§4)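 Broth microdilution was run in cation-adjusted Mueller Hinton Broth. Compounds were dissolved in DMSO at 2 mg mL^-1 and serially diluted two-fold. Yeast precultures were grown in Malt Extract Broth for 48 h. The final inoculum was about 10⁶ cfu mL^-1, and plates were incubated at 37 °C for 24 h. The MIC was read from this series.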

[16] = Cytotoxicity against human 23132/87 cells assessed as cell viability at 10 uM after 24 hrs by MTT assay; assay type: functional; details: 23132-87, 24 h, read-out: Activity; in short: as §3
[17] = Cytotoxicity against human 23132/87 cells assessed as cell viability at 100 uM after 24 hrs by MTT assay; assay type: functional; details: 23132-87, 24 h, read-out: Activity; in short: as §3
[18] = tested on: A549; experiment: Cytotoxicity against human A549 cells assessed as cell viability at 0.1 uM after 48 hrs by MTT assay; assay type: functional; details: A549, 48 h, read-out: Activity; in short: as §3
[19] = tested on: A549; experiment: Cytotoxicity against human A549 cells assessed as cell viability at 100 uM after 24 hrs by MTT assay; assay type: functional; details: A549, 24 h, read-out: Activity; in short: as §3
[20] = tested on: Bacillus cereus; experiment: Antibacterial activity against Bacillus cereus ATCC 7064 after 24 hrs by agar disk diffusion assay; assay type: functional; in short: as §1
[21] = tested on: Rhodotorula mucilaginosa; experiment: Antifungal activity against Rhodotorula rubra DSM 70403 after 24 hrs by broth micro dilution method; assay type: functional; details: DSM 70403, 24 h; in short: as §4
[22] = tested on: Staphylococcus aureus; experiment: Antibacterial activity against Staphylococcus aureus ATCC 6538 after 24 hrs by agar disk diffusion assay; assay type: functional; in short: as §1
[23] = Cytotoxicity against human 23132/87 cells assessed as cell viability at 0.1 uM after 24 hrs by MTT assay; assay type: functional; details: 23132-87, 24 h, read-out: Activity; in short: as §3
[24] = tested on: Candida albicans; experiment: Antifungal activity against Candida albicans ATCC 10231 after 72 hrs by agar disk diffusion assay; assay type: functional; in short: as §2
[25] = tested on: A549; experiment: Cytotoxicity against human A549 cells assessed as cell viability at 1 uM after 48 hrs by MTT assay; assay type: functional; details: A549, 48 h, read-out: Activity; in short: as §3
[26] = Cytotoxicity against human 23132/87 cells assessed as cell viability at 1 uM after 24 hrs by MTT assay; assay type: functional; details: 23132-87, 24 h, read-out: Activity; in short: as §3
[27] = tested on: A549; experiment: Cytotoxicity against human A549 cells assessed as cell viability at 100 uM after 48 hrs by MTT assay; assay type: functional; details: A549, 48 h, read-out: Activity; in short: as §3
[28] = tested on: Rhodotorula mucilaginosa; experiment: Antifungal activity against Rhodotorula rubra DSM 70403 after 72 hrs by agar disk diffusion assay; assay type: functional; in short: as §2
[29] = tested on: 23132-87; experiment: Induction of apoptosis in human 23132/87 cells assessed as change in nuclear appearance at 100 uM after 24 hrs by hoechst nuclear staining; assay type: functional, cell-based
In short: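 Cells grown in 6-well plates were treated for 24 h, washed three times in PBS and fixed in ice-cold methanol for 10 min. They were stained with Hoechst 33258 for 5 min, destained in double-distilled water for 5 min and examined by fluorescence microscopy. Untreated and DMSO-treated cells served as controls.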

[30] = tested on: Micrococcus luteus; experiment: Antibacterial activity against Micrococcus luteus La 2971 after 24 hrs by agar disk diffusion assay; assay type: functional; in short: as §1
[31] = tested on: Kluyveromyces marxianus; experiment: Antifungal activity against Kluyveromyces fragilis NRRL 2415 after 72 hrs by agar disk diffusion assay; assay type: functional; in short: as §2
[32] = tested on: Listeria monocytogenes; experiment: Antibacterial activity against Listeria monocytogenes ATCC 15313 after 24 hrs by broth micro dilution method; assay type: functional; details: ATCC 15313, 24 h
[33] = tested on: Hanseniaspora guilliermondii; experiment: Antifungal activity against Hanseniaspora guilliermondii DSM 3432 after 72 hrs by agar disk diffusion assay; assay type: functional; in short: as §2
[34] = tested on: Klebsiella pneumoniae; experiment: Antibacterial activity against Klebsiella pneumoniae UC57 after 24 hrs by agar disk diffusion assay; assay type: functional; in short: as §1

Compound	inhibition zone (IZ) [1]	inhibition zone (IZ) [2]	inhibition zone (IZ) [3]	inhibition zone (IZ) [4]	Activity [5]	viability at 1 µM [6]	MIC [7]	Activity [8]	MIC [9]	viability at 10 µM [10]	MIC [11]	inhibition zone (IZ) [12]	viability at 10 µM [13]	viability at 100 µM [14]	MIC [15]	viability at 10 µM [16]	viability at 100 µM [17]	viability at 0.1 µM [18]	viability at 100 µM [19]	inhibition zone (IZ) [20]	other results
O=C1CCSSCCC(=O)Nc2nc(nc(-c3ccccc3)n2)NC(=O)CCSSCCC(=O)Nc2nc(nc(-c3ccccc3)n2)N1	10 mm	22 mm	11 mm	13 mm	inactive	> 86%	12.5 µg/mL (≈ 17.3 µM)	inactive	6.25 µg/mL (≈ 8.65 µM)	> 86%	12.5 µg/mL (≈ 17.3 µM)	10 mm	> 86%	> 86%	3.12 µg/mL (≈ 4.32 µM)	> 86%	> 86%	> 86%	> 86%	15 mm	MIC [21]: 3.12 µg/mL (≈ 4.32 µM); inhibition zone (IZ) [22]: 12 mm; viability at 0.1 µM [23]: > 86%; inhibition zone (IZ) [24]: 19 mm; viability at 1 µM [25]: > 86%; viability at 1 µM [26]: > 86%; viability at 100 µM [27]: > 86%; inhibition zone (IZ) [28]: 21 mm; Activity [29]: inactive; inhibition zone (IZ) [30]: 17 mm; inhibition zone (IZ) [31]: 21 mm; MIC [32]: 25 µg/mL (≈ 34.6 µM); inhibition zone (IZ) [33]: 22 mm; inhibition zone (IZ) [34]: 16 mm
O=C1CCSCCC(=O)Nc2nc(nc(-c3ccccc3)n2)NC(=O)CCSCCC(=O)Nc2nc(nc(-c3ccccc3)n2)N1	10 mm	18 mm	11 mm	11 mm	inactive	> 86%	25 µg/mL (≈ 37.9 µM)	inactive	12.5 µg/mL (≈ 19 µM)	> 86%	25 µg/mL (≈ 37.9 µM)	10 mm	> 86%	> 86%	3.12 µg/mL (≈ 4.74 µM)	> 86%	> 86%	> 86%	> 86%	13 mm	MIC [21]: 6.25 µg/mL (≈ 9.49 µM); inhibition zone (IZ) [22]: 10 mm; viability at 0.1 µM [23]: > 86%; inhibition zone (IZ) [24]: 19 mm; viability at 1 µM [25]: > 86%; viability at 1 µM [26]: > 86%; viability at 100 µM [27]: > 86%; inhibition zone (IZ) [28]: 16 mm; Activity [29]: inactive; inhibition zone (IZ) [30]: 12 mm; inhibition zone (IZ) [31]: 16 mm; MIC [32]: 25 µg/mL (≈ 37.9 µM); inhibition zone (IZ) [33]: 19 mm; inhibition zone (IZ) [34]: 13 mm
O=C1CSCC(=O)Nc2nc(nc(-c3ccccc3)n2)NC(=O)CSCC(=O)Nc2nc(nc(-c3ccccc3)n2)N1	10 mm	18 mm	9 mm	12 mm	inactive	> 86%	12.5 µg/mL (≈ 20.7 µM)	inactive	6.25 µg/mL (≈ 10.4 µM)	> 86%	12.5 µg/mL (≈ 20.7 µM)	10 mm	> 86%	> 86%	6.25 µg/mL (≈ 10.4 µM)	> 86%	> 86%	> 86%	> 86%	14 mm	MIC [21]: 6.25 µg/mL (≈ 10.4 µM); inhibition zone (IZ) [22]: 12 mm; viability at 0.1 µM [23]: > 86%; inhibition zone (IZ) [24]: 16 mm; viability at 1 µM [25]: > 86%; viability at 1 µM [26]: > 86%; viability at 100 µM [27]: > 86%; inhibition zone (IZ) [28]: 17 mm; Activity [29]: inactive; inhibition zone (IZ) [30]: 14 mm; inhibition zone (IZ) [31]: 15 mm; MIC [32]: 25 µg/mL (≈ 41.5 µM); inhibition zone (IZ) [33]: 20 mm; inhibition zone (IZ) [34]: 13 mm
O=C1CSSCC(=O)Nc2nc(nc(-c3ccccc3)n2)NC(=O)CSSCC(=O)Nc2nc(nc(-c3ccccc3)n2)N1	10 mm	21 mm	11 mm	11 mm	inactive	> 86%	25 µg/mL (≈ 37.5 µM)	inactive	3.12 µg/mL (≈ 4.69 µM)	> 86%	12.5 µg/mL (≈ 18.7 µM)	10 mm	> 86%	> 86%	3.12 µg/mL (≈ 4.69 µM)	> 86%	> 86%	> 86%	> 86%	17 mm	MIC [21]: 3.12 µg/mL (≈ 4.69 µM); inhibition zone (IZ) [22]: 14 mm; viability at 0.1 µM [23]: > 86%; inhibition zone (IZ) [24]: 19 mm; viability at 1 µM [25]: > 86%; viability at 1 µM [26]: > 86%; viability at 100 µM [27]: > 86%; inhibition zone (IZ) [28]: 18 mm; Activity [29]: inactive; inhibition zone (IZ) [30]: 18 mm; inhibition zone (IZ) [31]: 19 mm; MIC [32]: 25 µg/mL (≈ 37.5 µM); inhibition zone (IZ) [33]: 20 mm; inhibition zone (IZ) [34]: 15 mm

— ChEMBL document CHEMBL1156002, “Synthesis, Raman, FT-IR, NMR spectroscopic characterization, antimicrobial activity, cytotoxicity and DNA binding of new mixed aza-oxo-thia macrocyclic compounds” (2009)
